MEKK3 PB1 HTS = raises or lowers MEK5 binding to the human MEKK3 PB1 domain. Q99759. bead-based flow cytometry, Alexa488-MEK5 binding to MEKK3; actives lie on both sides; 0 = blocked by unlabeled MEK5, 100 = vehicle. binding response (% of control), % at 10 µM. 290,000 compounds, 1.4% hits. AID 1529;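 active = binding response more than 3 SD above or below the average of its plate-row segment, actives on both sides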;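 note: Alexa488 bead fluorescence after subtracting the streptavidin-only scavenger bead signal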
Target sequence (Q99759 whole entry, looked up, the tested form may be a part): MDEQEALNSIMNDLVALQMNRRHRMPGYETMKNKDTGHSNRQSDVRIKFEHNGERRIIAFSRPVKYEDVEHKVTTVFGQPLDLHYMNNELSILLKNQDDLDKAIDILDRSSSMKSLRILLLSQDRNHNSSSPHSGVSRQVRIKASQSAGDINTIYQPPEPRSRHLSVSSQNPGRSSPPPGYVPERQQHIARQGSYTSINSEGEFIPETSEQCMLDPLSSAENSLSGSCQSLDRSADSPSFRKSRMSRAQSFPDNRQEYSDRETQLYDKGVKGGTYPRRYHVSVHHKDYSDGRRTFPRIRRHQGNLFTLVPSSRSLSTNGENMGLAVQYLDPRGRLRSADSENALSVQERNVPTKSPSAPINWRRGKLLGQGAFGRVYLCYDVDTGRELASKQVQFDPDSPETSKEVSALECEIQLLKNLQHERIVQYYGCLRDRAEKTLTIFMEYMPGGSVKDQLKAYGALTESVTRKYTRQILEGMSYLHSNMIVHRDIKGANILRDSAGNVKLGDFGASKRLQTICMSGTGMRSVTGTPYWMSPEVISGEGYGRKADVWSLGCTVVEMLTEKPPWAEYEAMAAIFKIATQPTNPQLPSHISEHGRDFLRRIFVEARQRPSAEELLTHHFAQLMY
MEKK2mut PB1 HTS = signal of MEK5 binding to mutant human MEKK2 PB1 domain. bead flow cytometry, Alexa488-MEK5 binding to MEKK2 mutant. percent response, % at 10 µM. AID 1530. 290,000 compounds, 0.35% hits; in the data active = percent response above about 24%, passing the limit was not always enough
Lipid droplet = modulators of hepatic lipid droplet formation. AML12 mouse hepatocytes, oleate lipid droplets, BODIPY imaging. inhibition, % at 6.5 µM. 240,000 compounds, 0.4% hits;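 active = lipid droplet intensity inhibited by at least 50%, with more than 500 cells counted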
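Material – mouse AML12 hepatocyte cell line, fixed after treatment · Compound dosing – one dose, 6.5 µM compound · Times – compound with oleate, overnight · Measured by – Image-based BODIPY and DAPI two-channel analysis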
MEKK2wt PB1 HTS = raises or lowers MEK5 binding to wildtype human MEKK2 PB1 domain; Q9Y2U5; AID 1531; bead flow cytometry, Alexa488-MEK5 binding to MEKK2 WT; actives lie on both sides; binding response (% of control), % at 10 µM; 290,000 compounds, 1.1% hits; in the data active = binding response below about 67% or above about 130%
Lipid drop inh = confirmation of inhibitors of hepatic lipid droplet formation; shares compounds with Lipid droplet; AML12 mouse hepatocytes, BODIPY lipid droplet imaging; droplets induced with 100 µM oleic acid; inhibition, % at 5.2 µM; 870 compounds, 65% hits; AID 463183;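 active = inhibition of lipid droplet metric at least 50%, with more than 300 cells in each of four replicates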;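 note: plate controls were DMSO with oleic acid for no effect and 5 µM Triacsin-C for full effect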
AML12 tox img = AML12 hepatocyte cytotoxicity (counter-screen). z-score at 5 µM. AML12 mouse hepatocytes, DAPI nuclear morphology cytotoxicity imaging; stronger effect = higher value; cells fed 100 µM oleate overnight. shares compounds with Lipid droplet. AID 463200. 870 compounds, 3% hits; in the data active = z-score above about 6.3;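 note: compound exposure lasted overnight at 37 °C before fixation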
AML12 tox ATP = AML12 hepatocyte cytotoxicity, confirmed. shares compounds with Lipid droplet. AML12 mouse hepatocyte viability, ATP luminescence; cells loaded with 100 µM oleic acid. cytotoxicity, % at 50 µM. 530 tested, under 10 active;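 active = cytotoxicity above 50% in each of four replicates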;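 note: compound exposure lasted overnight at 37 °C before the ATP read; 0% = DMSO-treated cells and 100% = wells with no cells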
Active calls of the source: *; / = no result shown. An excerpt weighted towards active compounds, which were near 2.6% of everything screened.

SMILES	MEKK3 PB1 HTS	MEKK2mut PB1 HTS	Lipid droplet	MEKK2wt PB1 HTS	Lipid drop inh	AML12 tox img	AML12 tox ATP
Nc1nc(-c2ccccc2)c(N=Nc2cccc3ccccc23)s1	79	-1	113*	96	115*	0.42	44
O=C(CSc1nc(O)cc(=O)[nH]1)N1c2ccccc2Sc2ccccc21	103	-8	56*	90	9	0.47	/
Cc1cc(C(=O)CN2C(=O)c3ccccc3S2(=O)=O)c(C)n1-c1ccccc1	89	-6	65*	94	24	-0.28	/
O=C(Nc1ccc(Cl)c(S(=O)(=O)N2CCOCC2)c1)c1ccccc1-c1ccc(C(F)(F)F)cc1	95	-1	-15	97	/	/	/
NC(=O)c1nc(-c2cccs2)nc2c1[nH]c(=O)n2-c1ccc(F)cc1	89	-13	-7	85	/	/	/
Cc1cc(-c2csc(NC(=O)c3ccc(=O)[nH]c3)n2)c(C)n1Cc1ccco1	66	-22	-9	77	/	/	/
COC(=O)c1c(N2C(=O)[C@H]3[C@@H](C2=O)[C@]2(C(=O)Nc4c(C)cc(C)cc42)N2CCC[C@@H]32)sc(C)c1C	103	3	68*	102	32	0.064	/
CCOC(=O)C1=C(C)n2c(s/c(=C3\C(=O)Nc4ccccc43)c2=O)=NC1c1ccc(OC)cc1 (configuration not stated)	91	-3	80*	80	24	-0.28	/
O=C(NCc1n[nH]c(=S)n1-c1cccc(Cl)c1)c1ccc(S(=O)(=O)N2CCCCC2)cc1	98	2	28	94	/	/	/
O=c1[nH]cnc2sc3c(c12)CCN(Cc1ccccc1)C3	122	0	55*	106	24	-0.011	/
CCOc1ccc(CCNC(=O)CCC(=O)N2CCSc3ccccc32)cc1OCC	105	5	91*	99	110*	-0.67	18
O=C(O)CCCC(=O)Nc1ccc(Br)cc1	100	-1	8	99	/	/	/
COc1ccc(NC(=O)CSc2nc3ccccc3nc2N2CCCC2)cc1Cl	100	-1	64*	92	96*	-0.14	5
CCc1cc(SC#N)cc(CC)c1NC(=O)CCl	98	-2	81*	96	79*	1.8	9
CCN1CCN(c2cc(C)c3cc(NC(=O)CCC(=O)Nc4ccc(OC)cc4OC)ccc3n2)CC1	96	2	89*	101	94*	0.97	16
CCOc1cc(N2CCOCC2)c(OCC)cc1NC(=O)COC(=O)c1cccc2ccccc12	99	7	55*	101	101*	1.4	/
CC(C)CNC(=O)c1cc([N+](=O)[O-])ccc1N1CCOCC1	101	1	28	95	/	/	/
CN(C)c1nc(Oc2ccc(/C=N/O)cc2)nc(N(C)C)n1	103	8	/	102	/	/	/
O=C(Nc1ccccc1F)c1ccncc1	103	3	14	107	/	/	/
COc1ccc(Cl)cc1NC(=O)Nc1ccc(C(=O)N2CCCC2)cc1	101	2	56*	105	77*	-0.61	18
O=C(CSc1nc(-c2ccco2)cc(C(F)(F)F)n1)Nc1ccc(C(=O)N2CCOCC2)cc1	105	3	59*	105	90*	-0.19	9
COC(=O)C(NC(=O)c1ccccc1C(=O)O)c1ccc2ccccc2c1 (configuration not stated)	104	2	-6	104	/	/	/
CCOc1ccccc1NC(=O)CSc1nnc(Cn2c(=O)sc3ccccc32)n1C	97	2	53*	98	41	-0.27	/
COc1ccccc1NC(=O)CSc1nnnn1C1CCCCC1	101	-4	14	99	/	/	/
OC(COc1ccc2cc(Br)ccc2c1)Cn1ccnc1 (configuration not stated)	101	10	53*	110	27	-0.39	/
SMILES	MEKK3 PB1 HTS	MEKK2mut PB1 HTS	Lipid droplet	MEKK2wt PB1 HTS	Lipid drop inh	AML12 tox img	AML12 tox ATP
O=C(CSc1nnc(-c2cccnc2)s1)Nc1ccccc1	103	0	-4	101	/	/	/
O=C(NCCc1ccccc1)c1ccc2nc(N3CCOCC3)sc2c1	102	-2	3	98	/	/	/
Cc1cc(C(=O)OC(C)C(=O)Nc2nc(-c3ccccc3)cs2)c(C)o1 (configuration not stated)	95	-3	87*	92	111*	-0.8	4
COc1ccc(-c2oc3ncnc(NCCN4CCOCC4)c3c2-c2ccc(OC)cc2)cc1	99	0	/	108	/	/	/
COc1ccc(-c2csc(NC(=O)c3ccc(OCC(=O)N4CCOCC4)c(OC)c3)n2)cc1	96	-1	83*	100	107*	-0.56	53
O=S1(=O)N=C(N2CCOCC2)c2ccccc21	110	10	/	113	/	/	/
CCOC(=O)CNS(=O)(=O)c1ccc(S(=O)(=O)NC2CC2)cc1	104	4	34	110	/	/	/
Cc1cccc(NC(=O)CSc2nc3ccccc3nc2N2CCCC2)c1C	99	-5	55*	94	63	-0.26	/
CCOc1ccc2c(c1)-c1c(ssc1=S)C(C)(C)N2C(=O)c1ccco1	103	-1	75*	100	90*	21*	/
Cc1cc(C)cc(C(=O)NC(CC(N)=O)c2ccc(NC3CCCC3)c([N+](=O)[O-])c2)c1 (configuration not stated)	101	-5	4	98	/	/	/

Screening data from PubChem BioAssay.
